What was measured:
Assay type in all cases: functional
[1] = system: UACC-62; experiment: Growth inhibition of human UACC62 cells after 48 hrs by sulforhodamine B assay; conditions: UACC-62, 48 h
[2] = system: SW-620; experiment: Growth inhibition of human SW620 cells after 48 hrs by sulforhodamine B assay; conditions: SW-620, 48 h
[3] = system: NCI-H226; experiment: Growth inhibition of human NCI-H226 cells after 48 hrs by sulforhodamine B assay; conditions: NCI-H226, 48 h
Method in brief: (§1)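 NCI 60-cell-line screen. Compounds tested at five 10-fold dilutions from 10^-4 to 10^-8 M. Cells exposed for the last 48 h of a 72 h incubation, growth estimated by sulforhodamine B protein assay. GI50 is the concentration giving 50% growth inhibition. Values beyond the tested range are expressed as greater or lesser than the extreme concentration.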

[4] = system: HL-60(TB); experiment: Growth inhibition of human HL-60(TB) cells after 48 hrs by sulforhodamine B assay; conditions: HL-60, 48 h
Method in brief: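 NCI 60-cell-line screen, HL-60(TB) included. Compound given at five 10-fold dilutions from 10^-4 to 10^-8 M. Cells exposed for the last 48 h of a 72 h incubation. Growth or viability estimated by sulforhodamine B protein assay. GI50 is the concentration giving 50% growth inhibition. Values outside the tested range are reported as greater or less than the highest or lowest concentration.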

[5] = system: CAKI-1; experiment: Growth inhibition of human CAKI-1 cells after 48 hrs by sulforhodamine B assay; conditions: CAKI-1, 48 h; method in brief: as §1
[6] = system: T47D; experiment: Growth inhibition of human T47D cells after 48 hrs by sulforhodamine B assay
[7] = Growth inhibition of human SF295 cells after 48 hrs by sulforhodamine B assay; conditions: SF-295, 48 h
[8] = system: IGROV-1; experiment: Growth inhibition of human IGROV1 cells after 48 hrs by sulforhodamine B assay; conditions: IGROV-1, 48 h; method in brief: as §1
[9] = Growth inhibition of human HCC2998 cells after 48 hrs by sulforhodamine B assay; conditions: HCC 2998, 48 h; method in brief: as §1
[10] = system: MDA-MB-435; experiment: Growth inhibition of human MDA-MB-435 cells after 48 hrs by sulforhodamine B assay; conditions: MDA-MB-435, 48 h; method in brief: as §1
[11] = system: MDA-MB-468; experiment: Growth inhibition of human MDA-MB-468 cells after 48 hrs by sulforhodamine B assay; conditions: MDA-MB-468, 48 h; method in brief: as §1
[12] = Growth inhibition of human SF539 cells after 48 hrs by sulforhodamine B assay; conditions: SF-539, 48 h
[13] = system: SNB-19; experiment: Growth inhibition of human SNB19 cells after 48 hrs by sulforhodamine B assay; conditions: SNB-19, 48 h
[14] = system: NCI-H522; experiment: Growth inhibition of human NCI-H522 cells after 48 hrs by sulforhodamine B assay; conditions: NCI-H522, 48 h; method in brief: as §1
[15] = system: NCI-H23; experiment: Growth inhibition of human NCI-H23 cells after 48 hrs by sulforhodamine B assay; conditions: NCI-H23, 48 h; method in brief: as §1
[16] = system: SN12C; experiment: Growth inhibition of human SN12C cells after 48 hrs by sulforhodamine B assay
[17] = system: OVCAR-3; experiment: Growth inhibition of human OVCAR3 cells after 48 hrs by sulforhodamine B assay; conditions: OVCAR-3, 48 h; method in brief: as §1
[18] = system: NCI-H460; experiment: Growth inhibition of human NCI-H460 cells after 48 hrs by sulforhodamine B assay; conditions: NCI-H460, 48 h; method in brief: as §1
[19] = system: HT-29; experiment: Growth inhibition of human HT-29 cells after 48 hrs by sulforhodamine B assay; conditions: HT-29, 48 h; method in brief: as §1
[20] = system: ACHN; experiment: Growth inhibition of human ACHN cells after 48 hrs by sulforhodamine B assay; method in brief: as §1
[21] = system: TK-10; experiment: Growth inhibition of human TK10 cells after 48 hrs by sulforhodamine B assay; conditions: TK-10, 48 h
[22] = Growth inhibition of human EKVX cells after 48 hrs by sulforhodamine B assay; method in brief: as §1
[23] = system: OVCAR-8; experiment: Growth inhibition of human OVCAR8 cells after 48 hrs by sulforhodamine B assay; conditions: OVCAR-8, 48 h
[24] = system: SF-268; experiment: Growth inhibition of human SF268 cells after 48 hrs by sulforhodamine B assay; conditions: SF-268, 48 h
[25] = system: SR; experiment: Growth inhibition of human SR cells after 48 hrs by sulforhodamine B assay
[26] = system: HCT-15; experiment: Growth inhibition of human HCT15 cells after 48 hrs by sulforhodamine B assay; conditions: HCT-15, 48 h; method in brief: as §1
[27] = system: UACC-257; experiment: Growth inhibition of human UACC257 cells after 48 hrs by sulforhodamine B assay; conditions: UACC-257, 48 h
[28] = system: A549; experiment: Growth inhibition of human A549 cells after 48 hrs by sulforhodamine B assay; conditions: A549, 48 h; method in brief: as §1
[29] = Growth inhibition of human NCI-ADR-RES cells after 48 hrs by sulforhodamine B assay; method in brief: as §1
[30] = Growth inhibition of human COLO205 cells after 48 hrs by sulforhodamine B assay; conditions: COLO 205, 48 h; method in brief: as §1
[31] = system: 786-0; experiment: Growth inhibition of human 786-0 cells after 48 hrs by sulforhodamine B assay; conditions: 786-0, 48 h; method in brief: as §1
[32] = Growth inhibition of human MOLT4 cells after 48 hrs by sulforhodamine B assay; conditions: MOLT-4, 48 h; method in brief: as §1
[33] = system: NCI-H322M; experiment: Growth inhibition of human NCI-H322M cells after 48 hrs by sulforhodamine B assay; method in brief: as §1
[34] = Growth inhibition of human BT549 cells after 48 hrs by sulforhodamine B assay; conditions: BT-549, 48 h; method in brief: as §1
[35] = system: A498; experiment: Growth inhibition of human A498 cells after 48 hrs by sulforhodamine B assay; conditions: A498, 48 h; method in brief: as §1
[36] = system: U-251; experiment: Growth inhibition of human U251 cells after 48 hrs by sulforhodamine B assay; conditions: U-251, 48 h
[37] = system: PC-3; experiment: Growth inhibition of human PC3 cells after 48 hrs by sulforhodamine B assay; conditions: PC-3, 48 h
[38] = system: HOP-62; experiment: Growth inhibition of human HOP62 cells after 48 hrs by sulforhodamine B assay; conditions: HOP-62, 48 h; method in brief: as §1
[39] = system: OVCAR-5; experiment: Growth inhibition of human OVCAR5 cells after 48 hrs by sulforhodamine B assay; conditions: OVCAR-5, 48 h
[40] = system: CCRF-CEM; experiment: Growth inhibition of human CCRF-CEM cells after 48 hrs by sulforhodamine B assay; method in brief: as §1
[41] = system: Malme-3M; experiment: Growth inhibition of human MALME-3M cells after 48 hrs by sulforhodamine B assay; method in brief: as §1
[42] = system: M14; experiment: Growth inhibition of human M14 cells after 48 hrs by sulforhodamine B assay; conditions: M14, 48 h; method in brief: as §1
[43] = system: MDA-MB-231; experiment: Growth inhibition of human MDA-MB-231 cells after 48 hrs by sulforhodamine B assay; conditions: MDA-MB-231, 48 h; method in brief: as §1
[44] = system: UO-31; experiment: Growth inhibition of human UO31 cells after 48 hrs by sulforhodamine B assay; conditions: UO-31, 48 h
[45] = system: K562; experiment: Growth inhibition of human K562 cells after 48 hrs by sulforhodamine B assay; conditions: K562, 48 h; method in brief: as §1
[46] = system: SK-MEL-5; experiment: Growth inhibition of human SK-MEL-5 cells after 48 hrs by sulforhodamine B assay; conditions: SK-MEL-5, 48 h

SMILES: COC(=O)/C(=C\c1c(-c2ccccc2)[nH]c2ccccc12)S(C)(=O)=O
- GI50 [1]: 3.3 µM
- GI50 [2]: 2.9 µM
- GI50 [3]: 5 µM
- GI50 [4]: 3.4 µM
- GI50 [5]: 1.8 µM
- GI50 [6]: 2.8 µM
- GI50 [7]: 3.1 µM
- GI50 [8]: 1.7 µM
- GI50 [9]: 8.8 µM
- GI50 [10]: 0.671 µM
- GI50 [11]: 5.4 µM
- GI50 [12]: 3.1 µM
- GI50 [13]: 8.7 µM
- GI50 [14]: 3.1 µM
- GI50 [15]: 8 µM
- GI50 [16]: 3.1 µM
- GI50 [17]: 1.9 µM
- GI50 [18]: 3.5 µM
- GI50 [19]: 3.6 µM
- GI50 [20]: 9.2 µM
- GI50 [21]: 7.7 µM
- GI50 [22]: 8.9 µM
- GI50 [23]: 6.3 µM
- GI50 [24]: 4.3 µM
- GI50 [25]: 8.1 µM
- GI50 [26]: 2.4 µM
- GI50 [27]: 11.2 µM
- GI50 [28]: 5.3 µM
- GI50 [29]: 3.3 µM
- GI50 [30]: 4.4 µM
- GI50 [31]: 7.5 µM
- GI50 [32]: 4.7 µM
- GI50 [33]: 7.4 µM
- GI50 [34]: 4.3 µM
- GI50 [35]: 6.6 µM
- GI50 [36]: 3.6 µM
- GI50 [37]: 4.2 µM
- GI50 [38]: 10.7 µM
- GI50 [39]: 19.6 µM
- GI50 [40]: 7.6 µM
- GI50 [41]: 12.2 µM
- GI50 [42]: 3.3 µM
- GI50 [43]: 2.4 µM
- GI50 [44]: 5.5 µM

SMILES: N#CC(C#N)=Cc1c(-c2ccccc2)[nH]c2ccccc12
- GI50 [1]: 2.6 µM
- GI50 [45]: 0.478 µM
- GI50 [2]: 0.539 µM
- GI50 [3]: 4.1 µM
- GI50 [4]: 1.8 µM
- GI50 [5]: 6.1 µM
- GI50 [6]: 4.6 µM
- GI50 [7]: 1.6 µM
- GI50 [8]: 0.757 µM
- GI50 [9]: 10.4 µM
- GI50 [10]: 0.246 µM
- GI50 [11]: 1 µM
- GI50 [46]: 1.1 µM
- GI50 [12]: 2.1 µM
- GI50 [13]: 5.7 µM
- GI50 [14]: 9.6 µM
- GI50 [15]: 4.7 µM
- GI50 [16]: 6.8 µM
- GI50 [17]: 1.8 µM
- GI50 [18]: 2.1 µM
- GI50 [19]: 0.526 µM
- GI50 [20]: 7.3 µM
- GI50 [21]: 5.3 µM
- GI50 [22]: 5.8 µM
- GI50 [23]: 6 µM
- GI50 [24]: 13.4 µM
- GI50 [26]: 0.971 µM
- GI50 [27]: 28.1 µM
- GI50 [28]: 4.6 µM
- GI50 [29]: 0.826 µM
- GI50 [30]: 1.8 µM
- GI50 [31]: 8.6 µM
- GI50 [32]: 43.2 µM
- GI50 [33]: 11.4 µM
- GI50 [34]: 9.4 µM
- GI50 [35]: 3 µM
- GI50 [36]: 1.2 µM
- GI50 [37]: 3 µM
- GI50 [38]: 11.3 µM
- GI50 [39]: 19.7 µM
- GI50 [40]: 2.4 µM
- GI50 [41]: 26 µM
- GI50 [42]: 1.9 µM
- GI50 [43]: 1.8 µM
- GI50 [44]: 11.1 µM

— ChEMBL document CHEMBL3616442, “Unconventional Knoevenagel-type indoles: Synthesis and cell-based studies for the identification of pro-apoptotic agents” (Eur J Med Chem, 2015)
